Measurements taken from PMC6930011 (Journal of the American Chemical Society, 2019).
Where no end group is shown, it is not given here.

What was measured:
[1] = system: hPTHR1; assay: Washout assay of cAMP signaling duration; type: cell-based, human; settings: excess PTHR1 antagonist (D)Trp^12,Tyr^34-bPTH(7-34) during washout; 1 nM agonist
How it was run: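 HEK293 cells stably expressing hPTHR1, with β-arrestin at endogenous levels, were stimulated with 1 nM agonist for a defined period. Agonist was then washed off and cAMP monitored during the ligand-off phase, with excess antagonist present after washout and, in some runs, BA1 added as well. Output was area under curve, normalized to PTH(1-34)-NH2 at 1 nM. Data were mean ± s.e.m. from n = 3–4 independent experiments, compared by one-way ANOVA.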

[2] = system: PTHR1; type: cell-based; settings: HEK293 cells stably expressing HA-tagged PTHR1
[3] = system: human PTHR1; assay: cAMP production, GloSensor assay in HEK-293 cells stably expressing human PTHR1; type: cell-based; settings: relative to PTH(1-34)-NH2; Figure S2

| Substance | effect of antagonist after washout on duration and extent of cAMP production [1] | co-IP of the PTHR1 and endogenous β-arrestin [2] | potency in stimulating cAMP production, fold less potent than PTH(1-34)-NH2 [3] |
| --- | --- | --- | --- |
| PTH(1-34)-NH2 | only a modest drop | effectively induced co-IP | – |
| Trp^1-PTHrP(1-36)-NH2 (WVSEHQLLHDKGKSIQDLRRRFFLHHLIAEIHTAEI-NH2; UniProt P12272 37-72, looked up, variant A1W) | – | – | ~ 5 fold |
| Tyr^1-PTH(1-34)-NH2 (YVSEIQLMHNLGKHLNSMERVEWLRKKLQDVHNF-NH2; UniProt P01270 32-65, looked up, variant S1Y) | – | – | ~ 5 fold |
